Measured values from ChEMBL document CHEMBL2390952, “Novel triazolo-pyrrolopyridines as inhibitors of Janus kinase 1” (Bioorg Med Chem Lett, 2013).

Key:
Homo sapiens [1] = organism: Homo sapiens; assay: Selectivity ratio of Ki for JAK2 (unknown origin) to Ki for JAK1 (unknown origin)
Procedure, shortened: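 Biochemical JAK enzyme assay giving Ki, reported as the arithmetic mean of at least three separate determinations. Selectivity is taken as JAK2 Ki divided by JAK1 Ki.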

[2] = Lipophilicity, log D of the compound at pH 7.2; assay type: physicochemical; conditions: buffer
Procedure, shortened: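 Log D determined experimentally at pH 7.2.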

[3] = target: Tyrosine-protein kinase JAK2 (Homo sapiens, UniProt O60674); assay: Inhibition of JAK2 (unknown origin)
Tyrosine-protein kinase JAK2, sequence (O60674 whole entry): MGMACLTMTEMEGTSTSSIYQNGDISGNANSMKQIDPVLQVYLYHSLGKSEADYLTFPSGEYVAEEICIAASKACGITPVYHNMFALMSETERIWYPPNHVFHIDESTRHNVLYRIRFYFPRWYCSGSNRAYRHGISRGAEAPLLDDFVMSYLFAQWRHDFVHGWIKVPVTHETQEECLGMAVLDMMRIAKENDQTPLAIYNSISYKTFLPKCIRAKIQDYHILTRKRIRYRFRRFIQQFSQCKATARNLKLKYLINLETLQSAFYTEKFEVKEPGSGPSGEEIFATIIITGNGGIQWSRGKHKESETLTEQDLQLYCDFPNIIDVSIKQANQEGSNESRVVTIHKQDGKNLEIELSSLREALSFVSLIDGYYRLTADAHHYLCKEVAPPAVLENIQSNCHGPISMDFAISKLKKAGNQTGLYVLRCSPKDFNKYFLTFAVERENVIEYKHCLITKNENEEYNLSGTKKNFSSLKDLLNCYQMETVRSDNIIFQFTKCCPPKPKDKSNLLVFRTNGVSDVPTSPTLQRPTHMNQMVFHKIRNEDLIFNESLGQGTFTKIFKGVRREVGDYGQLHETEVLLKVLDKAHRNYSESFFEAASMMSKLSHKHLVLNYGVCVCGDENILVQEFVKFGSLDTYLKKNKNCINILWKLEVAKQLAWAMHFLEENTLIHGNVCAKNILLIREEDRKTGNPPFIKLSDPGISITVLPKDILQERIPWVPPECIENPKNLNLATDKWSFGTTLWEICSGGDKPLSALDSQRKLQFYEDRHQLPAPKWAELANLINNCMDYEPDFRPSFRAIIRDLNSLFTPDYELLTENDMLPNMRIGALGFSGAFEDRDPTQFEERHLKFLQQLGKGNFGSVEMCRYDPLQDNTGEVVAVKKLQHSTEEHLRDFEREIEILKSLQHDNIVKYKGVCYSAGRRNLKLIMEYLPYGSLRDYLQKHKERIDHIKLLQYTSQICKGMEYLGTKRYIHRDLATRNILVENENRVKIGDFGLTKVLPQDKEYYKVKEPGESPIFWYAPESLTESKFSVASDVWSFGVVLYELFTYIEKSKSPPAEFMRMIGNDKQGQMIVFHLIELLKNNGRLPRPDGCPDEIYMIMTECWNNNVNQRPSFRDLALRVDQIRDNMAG

[4] = target: T1, Tyrosine-protein kinase JAK1 (Homo sapiens, UniProt P23458); assay: Inhibition of JAK1 (unknown origin)
T1 sequence (P23458 whole entry): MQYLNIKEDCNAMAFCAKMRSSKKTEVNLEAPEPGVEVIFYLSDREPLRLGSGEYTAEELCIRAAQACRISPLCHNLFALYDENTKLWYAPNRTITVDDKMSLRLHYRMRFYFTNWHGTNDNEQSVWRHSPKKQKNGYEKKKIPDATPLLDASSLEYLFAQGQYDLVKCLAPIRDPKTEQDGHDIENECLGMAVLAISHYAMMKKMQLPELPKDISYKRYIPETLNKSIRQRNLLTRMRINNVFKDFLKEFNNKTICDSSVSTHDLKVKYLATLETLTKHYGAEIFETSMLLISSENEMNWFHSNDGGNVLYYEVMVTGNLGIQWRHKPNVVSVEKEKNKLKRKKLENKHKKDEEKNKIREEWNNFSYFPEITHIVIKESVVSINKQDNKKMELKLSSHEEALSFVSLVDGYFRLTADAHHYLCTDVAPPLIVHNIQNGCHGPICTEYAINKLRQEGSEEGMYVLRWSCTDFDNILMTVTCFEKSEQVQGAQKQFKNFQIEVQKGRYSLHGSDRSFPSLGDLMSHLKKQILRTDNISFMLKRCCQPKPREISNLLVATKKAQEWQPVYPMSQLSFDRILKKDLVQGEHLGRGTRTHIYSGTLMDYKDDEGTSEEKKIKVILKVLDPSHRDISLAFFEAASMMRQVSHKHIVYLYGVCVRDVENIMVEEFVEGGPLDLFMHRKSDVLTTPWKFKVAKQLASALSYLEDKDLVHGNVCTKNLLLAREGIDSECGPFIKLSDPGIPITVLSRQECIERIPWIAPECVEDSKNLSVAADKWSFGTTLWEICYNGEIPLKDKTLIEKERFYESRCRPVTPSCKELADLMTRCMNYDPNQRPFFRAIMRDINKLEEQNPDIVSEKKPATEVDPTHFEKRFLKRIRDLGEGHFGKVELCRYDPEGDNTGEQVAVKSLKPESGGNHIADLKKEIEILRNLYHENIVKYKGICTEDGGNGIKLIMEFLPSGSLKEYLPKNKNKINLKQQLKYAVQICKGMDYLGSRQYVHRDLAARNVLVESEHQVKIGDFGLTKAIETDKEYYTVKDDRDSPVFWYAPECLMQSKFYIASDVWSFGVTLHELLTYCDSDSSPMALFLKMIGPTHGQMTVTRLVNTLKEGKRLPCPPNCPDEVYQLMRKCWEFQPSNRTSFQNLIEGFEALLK

[5] = Half life in human liver microsomes; assay type: ADME, Microsome
Procedure, shortened: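 Half-life measured by incubation with in vitro preparations of human liver microsomes.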

TF-1 = assay: Selectivity ratio of EC50 for JAK2-mediated STAT5 phosphorylation in EPO-induced human TF1 cells to EC50 for JAK1-mediated STAT3 phosphorylation in IL6-induced human TF1 cells; assay type: cell-based
[6] = target: T1, Tyrosine-protein kinase JAK1; assay: Inhibition of JAK1-mediated STAT3 phosphorylation in IL6-induced human TF1 cells; assay type: cell-based, TF-1
Homo sapiens [7] = organism: Homo sapiens; assay: Selectivity ratio of Ki for TYK2 (unknown origin) to Ki for JAK1 (unknown origin)
[8] = target: Non-receptor tyrosine-protein kinase TYK2 (Homo sapiens, UniProt P29597); assay: Inhibition of TYK2 (unknown origin)
Non-receptor tyrosine-protein kinase TYK2, sequence (P29597 whole entry): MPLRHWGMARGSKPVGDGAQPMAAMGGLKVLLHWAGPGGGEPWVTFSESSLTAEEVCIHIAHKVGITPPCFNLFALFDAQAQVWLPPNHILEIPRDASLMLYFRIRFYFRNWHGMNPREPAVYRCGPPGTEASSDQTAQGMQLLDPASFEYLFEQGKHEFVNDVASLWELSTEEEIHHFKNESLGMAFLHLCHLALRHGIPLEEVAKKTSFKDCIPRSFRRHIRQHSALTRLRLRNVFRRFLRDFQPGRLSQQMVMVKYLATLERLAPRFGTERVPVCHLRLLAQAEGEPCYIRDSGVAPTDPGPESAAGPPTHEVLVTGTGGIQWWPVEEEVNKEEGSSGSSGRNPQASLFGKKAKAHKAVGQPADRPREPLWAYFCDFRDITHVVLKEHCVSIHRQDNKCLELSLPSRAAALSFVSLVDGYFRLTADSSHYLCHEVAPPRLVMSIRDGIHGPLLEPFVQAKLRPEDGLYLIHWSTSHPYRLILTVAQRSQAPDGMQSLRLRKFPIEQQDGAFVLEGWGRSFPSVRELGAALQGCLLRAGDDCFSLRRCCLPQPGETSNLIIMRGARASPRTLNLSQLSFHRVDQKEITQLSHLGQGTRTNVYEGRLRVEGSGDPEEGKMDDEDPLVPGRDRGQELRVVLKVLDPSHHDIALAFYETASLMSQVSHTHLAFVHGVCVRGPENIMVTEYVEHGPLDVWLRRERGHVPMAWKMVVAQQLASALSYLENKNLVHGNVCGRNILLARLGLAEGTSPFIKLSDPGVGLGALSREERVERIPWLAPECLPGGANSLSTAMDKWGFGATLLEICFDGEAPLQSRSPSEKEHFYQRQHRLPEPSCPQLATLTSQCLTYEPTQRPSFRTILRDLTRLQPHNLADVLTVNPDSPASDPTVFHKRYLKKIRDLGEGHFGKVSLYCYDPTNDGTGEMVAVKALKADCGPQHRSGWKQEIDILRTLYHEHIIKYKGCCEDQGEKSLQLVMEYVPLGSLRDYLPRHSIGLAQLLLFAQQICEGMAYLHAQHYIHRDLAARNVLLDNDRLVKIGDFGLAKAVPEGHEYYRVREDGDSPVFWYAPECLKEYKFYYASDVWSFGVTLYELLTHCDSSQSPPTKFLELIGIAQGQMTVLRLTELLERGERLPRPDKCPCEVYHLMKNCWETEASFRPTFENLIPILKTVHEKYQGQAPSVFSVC

Homo sapiens [9] = organism: Homo sapiens; assay: Selectivity ratio of Ki for JAK3 (unknown origin) to Ki for JAK1 (unknown origin)
[10] = target: T2, Tyrosine-protein kinase JAK3 (Homo sapiens, UniProt P52333); assay: Inhibition of JAK3 (unknown origin)
T2 sequence (P52333 whole entry): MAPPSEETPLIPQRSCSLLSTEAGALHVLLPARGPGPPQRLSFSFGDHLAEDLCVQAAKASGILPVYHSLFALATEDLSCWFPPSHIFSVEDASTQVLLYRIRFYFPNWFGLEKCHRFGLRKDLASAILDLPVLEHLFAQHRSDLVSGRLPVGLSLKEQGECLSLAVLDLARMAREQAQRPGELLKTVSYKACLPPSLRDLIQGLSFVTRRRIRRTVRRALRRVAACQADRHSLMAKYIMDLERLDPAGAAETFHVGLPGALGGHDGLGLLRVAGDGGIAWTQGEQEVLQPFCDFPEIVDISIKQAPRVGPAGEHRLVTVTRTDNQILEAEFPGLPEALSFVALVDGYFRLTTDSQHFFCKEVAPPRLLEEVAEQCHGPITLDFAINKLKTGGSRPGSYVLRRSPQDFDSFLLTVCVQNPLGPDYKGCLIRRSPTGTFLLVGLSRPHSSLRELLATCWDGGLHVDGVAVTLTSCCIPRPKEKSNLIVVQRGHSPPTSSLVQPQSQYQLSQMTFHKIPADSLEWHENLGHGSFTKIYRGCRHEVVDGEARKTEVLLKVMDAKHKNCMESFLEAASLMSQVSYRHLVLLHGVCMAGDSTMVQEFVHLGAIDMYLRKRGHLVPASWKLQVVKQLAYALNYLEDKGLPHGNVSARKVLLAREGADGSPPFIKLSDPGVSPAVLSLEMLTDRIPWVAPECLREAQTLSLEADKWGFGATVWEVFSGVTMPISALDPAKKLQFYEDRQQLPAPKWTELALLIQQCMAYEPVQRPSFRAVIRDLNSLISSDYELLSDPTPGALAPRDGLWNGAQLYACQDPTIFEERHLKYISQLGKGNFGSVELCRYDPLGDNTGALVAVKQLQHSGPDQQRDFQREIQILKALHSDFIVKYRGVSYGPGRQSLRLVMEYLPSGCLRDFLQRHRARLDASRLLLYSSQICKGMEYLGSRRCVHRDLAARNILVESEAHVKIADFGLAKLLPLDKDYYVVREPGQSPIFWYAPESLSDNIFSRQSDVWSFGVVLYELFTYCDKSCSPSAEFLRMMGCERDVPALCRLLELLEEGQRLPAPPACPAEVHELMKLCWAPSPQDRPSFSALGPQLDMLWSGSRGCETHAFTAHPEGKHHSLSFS

[11] = AUC in Sprague-Dawley rat at 5 mg/kg, po; assay type: ADME, organism-based; design: dose 5 mg/kg, route oral; conditions: plasma
Procedure, shortened: (§1)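 Rat pharmacokinetics given as mean profiles from three animals. Values normalized to 1 mg/kg iv and 5 mg/kg po. Clearance is plasma clearance after iv dosing.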

[12] = Clearance in Sprague-Dawley rat at 1 mg/kg, iv; assay type: ADME, organism-based; design: dose 1 mg/kg, route intravenous; conditions: in vivo; procedure, shortened: as §1
[13] = Cmax in Sprague-Dawley rat at 5 mg/kg, po; assay type: ADME, organism-based; design: dose 5 mg/kg, route oral; conditions: in vivo; procedure, shortened: as §1
[14] = Oral bioavailability in Sprague-Dawley rat at 5 mg/kg; assay type: ADME, organism-based; conditions: in vivo; procedure, shortened: as §1
[15] = Dissociation constant, pKa of the compound; assay type: physicochemical
[16] = Apparent permeability from apical to basolateral side in MDCK cells; assay type: ADME, cell-based, Canis lupus familiaris; conditions: dog
Procedure, shortened: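 MDCK cells grown in transwell culture. Apparent permeability measured in the apical-to-basolateral direction and reported as the arithmetic mean of at least two separate determinations.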

Structure (SMILES): c1cc2c(ncc3nnn(C4CCNCC4)c32)[nH]1
- Ratio Ki (Homo sapiens [1]): 3.2
- logD [2]: -0.35
- Ki [3]: 669 nM
- Ki [4]: 210 nM

Structure (SMILES): c1cc2c(ncc3nnn(CC4CCNCC4)c32)[nH]1
- Ratio Ki (Homo sapiens [1]): 1.7
- half-life [5]: 1.3 h
- Ki [3]: 1230 nM
- Ki [4]: 745 nM

Structure (SMILES): CC(C)(C)OC(=O)N[C@H]1CC[C@H](n2nnc3cnc4[nH]ccc4c32)CC1
- Ratio Ki (Homo sapiens [1]): 3.3
- half-life [5]: 1 h
- logD [2]: 3.58
- Ki [3]: 401 nM
- Ki [4]: 120 nM

Structure (SMILES): F[C@@H]1CNCC[C@H]1n1nnc2cnc3[nH]ccc3c21 (racemic)
- Ratio Ki (Homo sapiens [1]): 2.7
- half-life [5]: 15 h
- logD [2]: 0.77
- Ki [3]: 57 nM
- Ki [4]: 21 nM

Structure (SMILES): CC(C)CC(=O)N[C@H]1CC[C@H](n2nnc3cnc4[nH]ccc4c32)CC1
- Ratio Ki (Homo sapiens [1]): 3.6
- half-life [5]: 3.7 h
- logD [2]: 2.7
- Ratio EC50 (TF-1): 5
- EC50 [6]: 350 nM
- Ki [3]: 17 nM
- Ki [4]: 4.7 nM

Structure (SMILES): F[C@H]1CNCC[C@H]1n1nnc2cnc3[nH]ccc3c21 (racemic)
- Ratio Ki (Homo sapiens [1]): 2.3
- logD [2]: 0.27
- Ki [3]: 446 nM
- Ki [4]: 198 nM

Structure (SMILES): c1ccc(CN2CCC(n3nnc4cnc5[nH]ccc5c43)CC2)cc1
- Ratio Ki (Homo sapiens [1]): 2
- half-life [5]: 0.5 h
- Ratio EC50 (TF-1): 3.4
- EC50 [6]: 121 nM
- Ki [3]: 15 nM
- Ki [4]: 8.5 nM

Structure (SMILES): N#CCC(=O)N1CCC[C@@H](n2nnc3cnc4[nH]ccc4c32)C1
- Ratio Ki (Homo sapiens [7]): > 10
- Ki [8]: 20 nM
- Ratio Ki (Homo sapiens [9]): > 10
- Ki [10]: 24 nM
- AUC [11]: 1 µM·h
- clearance [12]: 110 mL/min/kg
- Cmax [13]: 400 nM
- bioavailability [14]: 41%
- logD [2]: 0.6
- pKa [15]: 1.96
- Papp A→B [16]: 3.7 ×10⁻⁶ cm/s
- Ratio EC50 (TF-1): 6.8
- EC50 [6]: 114 nM
- Ki [3]: 3.8 nM

Structure (SMILES): c1cncc(CN2CCC(n3nnc4cnc5[nH]ccc5c43)CC2)c1
- Ratio Ki (Homo sapiens [1]): 1.7
- half-life [5]: 0.7 h
- logD [2]: 2.03
- Ratio EC50 (TF-1): 2.7
- EC50 [6]: 414 nM
- Ki [3]: 28 nM
- Ki [4]: 16 nM

Structure (SMILES): c1ccc(CN2CCC[C@@H](n3nnc4cnc5[nH]ccc5c43)C2)cc1
- Ratio Ki (Homo sapiens [1]): 1.6
- half-life [5]: 0.2 h
- Ki [4]: 25 nM

Structure (SMILES): N[C@H]1CC[C@H](n2nnc3cnc4[nH]ccc4c32)CC1
- half-life [5]: 1.1 h
- logD [2]: -0.24

Structure (SMILES): N#CCC(=O)N1CCC[C@@H](n2cnc3cnc4[nH]ccc4c32)C1
- pKa [15]: 4.34
- Papp A→B [16]: 0.3 ×10⁻⁶ cm/s

Structure (SMILES): CC1(n2nnc3cnc4[nH]ccc4c32)CCN(CCC#N)CC1
- Ratio Ki (Homo sapiens [1]): 3.1
- half-life [5]: 4.8 h
- logD [2]: 1.92
- Ki [3]: 487 nM
- Ki [4]: 156 nM

Structure (SMILES): CN1CCC[C@H]1C(=O)N1CCC(n2nnc3cnc4[nH]ccc4c32)CC1
- Ratio Ki (Homo sapiens [1]): 5.9
- half-life [5]: 1.1 h
- Ki [3]: 721 nM
- Ki [4]: 121 nM

Structure (SMILES): COC(=O)N[C@H]1CC[C@H](n2nnc3cnc4[nH]ccc4c32)CC1
- Ratio Ki (Homo sapiens [1]): 2.3
- half-life [5]: 4.8 h
- logD [2]: 2.08
- Ratio EC50 (TF-1): 4
- EC50 [6]: 433 nM
- Ki [3]: 27 nM
- Ki [4]: 12 nM

Structure (SMILES): N#CCCN1CCC(n2nnc3cnc4[nH]ccc4c32)CC1
- AUC [11]: 1.8 µM·h
- clearance [12]: 44 mL/min/kg
- Cmax [13]: 4900 nM
- bioavailability [14]: 28%
- Ratio Ki (Homo sapiens [1]): 1.8
- half-life [5]: 1.9 h
- logD [2]: 1.12
- Papp A→B [16]: 17 ×10⁻⁶ cm/s
- Ratio EC50 (TF-1): 4.6
- EC50 [6]: 138 nM
- Ki [3]: 3.7 nM
- Ki [4]: 2.1 nM

Structure (SMILES): CC(C)(C)OC(=O)N[C@@H]1CC[C@@H](n2nnc3cnc4[nH]ccc4c32)C1
- Ratio Ki (Homo sapiens [1]): 4.2
- half-life [5]: 0.9 h
- logD [2]: 3.53
- Ratio EC50 (TF-1): 4.3
- EC50 [6]: 127 nM
- Ki [3]: 10 nM
- Ki [4]: 2.4 nM

Structure (SMILES): O[C@H]1CC[C@H](n2nnc3cnc4[nH]ccc4c32)CC1
- half-life [5]: 1.2 h
- logD [2]: 1.76

Structure (SMILES): CS(=O)(=O)N1CCC(n2nnc3cnc4[nH]ccc4c32)CC1
- AUC [11]: 18 µM·h
- clearance [12]: 16 mL/min/kg
- Cmax [13]: 4600 nM
- bioavailability [14]: > 100%
- Ratio Ki (Homo sapiens [1]): 1.9
- half-life [5]: 1.7 h
- logD [2]: 1.05
- Papp A→B [16]: 13 ×10⁻⁶ cm/s
- Ratio EC50 (TF-1): 4.8
- EC50 [6]: 249 nM
- Ki [3]: 12 nM
- Ki [4]: 6.2 nM

Structure (SMILES): CC1(n2nnc3cnc4[nH]ccc4c32)CCN(S(C)(=O)=O)CC1
- Ratio Ki (Homo sapiens [7]): > 10
- Ki [8]: 234 nM
- Ratio Ki (Homo sapiens [9]): > 10
- Ki [10]: 369 nM
- AUC [11]: 1 µM·h
- clearance [12]: 211 mL/min/kg
- Cmax [13]: 700 nM
- bioavailability [14]: 82%
- Ratio Ki (Homo sapiens [1]): 6.7
- half-life [5]: 32 h
- logD [2]: 1.5
- Papp A→B [16]: 14 ×10⁻⁶ cm/s
- Ratio EC50 (TF-1): 15
- EC50 [6]: 220 nM
- Ki [3]: 53 nM
- Ki [4]: 7.9 nM

Structure (SMILES): COC(=O)N[C@@H]1CC[C@@H](n2nnc3cnc4[nH]ccc4c32)C1 (racemic)
- Ratio Ki (Homo sapiens [1]): 2.8
- half-life [5]: 4.3 h
- logD [2]: 1.98
- Ratio EC50 (TF-1): 6.8
- EC50 [6]: 395 nM
- Ki [3]: 33 nM
- Ki [4]: 12 nM

Structure (SMILES): N#CCCO[C@H]1CC[C@H](n2nnc3cnc4[nH]ccc4c32)CC1
- half-life [5]: 5.8 h
- logD [2]: 1.36
- Ki [4]: > 3760 nM
